Many of the other results were omitted from the sample, so hits are more common in it than they were.
T cruzi inh = T. cruzi replication inhibition; T. cruzi beta-gal in NIH3T3, luminescence, 90 h; inhibition, % (no concentration beside the values); hit rate 1.4% among 300,000;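 active = mean inhibition across valid replicates above about 55%, limit read from the data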;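 note: signal also drops with host cell toxicity which is not excluded here; 0% = plate median of DMSO wells and 100% = zero luminescence signal; higher percent means less beta-gal luminescence so fewer parasites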
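Test system: β-gal T. cruzi (Tulahuen C4) inside NIH/3T3 cells / Quantity: 5,000 cells/well / Measured by: luminescence from GalScreen with 0.05% NP40, read after 60 min / Medium: DMEM plus 2% FBS / Measure: parasite load inhibition, % / Reagent: Tulahuen C4 trypomastigotes, 5000/well / Schedule: co-culture of at least 90 h after 3 h attachment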
CHOP inhibitor = CHOP inhibition in unfolded protein response; inhibition, % at 10 µM; CHO-K1 CHOP-promoter luciferase, tunicamycin-induced, 15-18 h; hit rate 3.8% among 220,000;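 active = compounds that reduced the stress-induced luciferase reporter signal by more than about 70% of percent inhibition, limit read from the data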;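 note: 0% = tunicamycin plus vehicle and 100% = wells without tunicamycin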
UPR XBP1 act = activators of adaptive arm of unfolded protein response (XBP1). AID 463104. CHO-XBP1 luciferase reporter, IRE1-XBP1 UPR activation, luminescence; percent of tunicamycin response, DMSO as zero. activation, % at 20 µM. hit rate 0.33% among 330,000;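 active = versus positive control, 20 µM dose yields 30% or more activation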;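 note: 100% = tunicamycin at 10 µg/mL and 0% = DMSO only wells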
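Signal: luciferase luminescence; Assay system: CHO-XBP1 luciferase reporter cells; Amount: one thousand reporter cells per well; Dosing: 20 µM single concentration, DMSO 1%; Benchmarks: high control tunicamycin 10 µg/mL final, low control DMSO vehicle only; Schedule: 6 h compound exposure at 37 °C, 5% CO2; Evaluation: percent activation relative to tunicamycin reference.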
Dynein transport = blocks dynein driven cargo transport along microtubules. 3617.4 mouse cells, GR-EGFP nuclear translocation imaging; test concentration mostly 20 µM; stimulated with dexamethasone, 1 µM; hits give low values. z-score, hits read low. hit rate 0.47% among 220,000;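 active = plate z-score of nuclear minus cytoplasmic receptor signal below a set negative limit, without overly bright fluorescence or cell loss, cut at about -3.5 in these data, passing the limit was not always enough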;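 note: z-score of nuclear minus cytoplasmic ring GR-EGFP intensity difference per well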
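Buffer or medium: tet-free, stripped-serum medium; Also added: dexamethasone, 1.0 µM final; Technique: high-content fluorescence imaging after fixation; Times: 48 h induction, 1 h compound, 30 min dex at 37 °C; Read-out: per-cell GR-EGFP intensity, nucleus versus surrounding cytoplasmic ring, well-averaged.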
CHOP UPR activ = activators of apoptotic arm of unfolded protein response (CHOP); CHO-CHOP luciferase reporter, UPR activation, luminescence; percent of tunicamycin response over DMSO baseline; activation, % at 10 µM; hit rate 0.34% among 330,000; AID 449763;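 active = at 10 µM dose, activation of 40% or more, normalized to positive control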;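 note: 100% = tunicamycin at 10 µg/mL and 0% = DMSO alone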
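Dosing – one dose, 10 µM in 0.5% DMSO · System – CHO-CHOP cells, stable luciferase reporter of PERK-eIF2a-CHOP signalling · Input – 500 cells/well · Control set – tunicamycin 10 µg/mL final as positive, DMSO-only wells as negative · Timing – 6 h compound treatment, 37 °C · Measure – % activation vs tunicamycin · Technique – luminescence read with Steady-Glo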
L major viab = Leishmania major promastigote growth inhibition | Leishmania major promastigotes, resazurin fluorescence viability | hit rate 9% among 200,000 | inhibition, % at 10 µM; in the data active = inhibition above about 50%;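 note: promastigotes grown with compound for 44 hours at 28 °C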
Numbers without * were called inactive; nt = no result given.

SMILES	T cruzi inh	CHOP inhibitor	UPR XBP1 act	Dynein transport	CHOP UPR activ	L major viab
CCOC(=O)c1sc2nc(CC(=O)OC)nc(NCCN3CCOCC3)c2c1C	6.5	16.6	nt	-0.841	nt	4.0
c1ccc(COc2ccc(CN3CCN(c4ccccn4)CC3)cc2)cc1	19.9	-20.3	2.1	-0.151	14.2	95.2*
Nc1ncnc2nc(SCCOc3ccc(Cl)cc3)[nH]c12	-4.0	30.2	0.5	-0.458	0.6	55.3*
COCCCn1c(SCC(=O)NCc2ccco2)nc2sc3c(c2c1=O)CCC3	34.4	-9.9	-4.6	0.467	-0.2	50.6*
O=C(NCC1CCN(c2ccc(S(=O)(=O)N3CCOCC3)cc2)CC1)c1cccc(Cl)c1	-5.5	-1.3	-2.1	-0.497	2.2	97.5*
COc1ccc(CC(=O)Oc2ccccc2Cl)cc1S(=O)(=O)N1CCOCC1	-1.7	nt	-0.6	nt	-0.9	nt
CN(C)CC1CCCCC1OC(=O)c1ccc(Br)cc1 (stereo not drawn)	26.6	26.8	-1.1	-1.02	-0.2	74.4*
Cc1nc2sc3c(c2c2nnc(SCC(=O)NCc4ccco4)n12)CCCC3	7.0	22.6	-2.1	0.794	-0.7	8.6
CCCCNC(=O)NS(=O)(=O)c1ccc(NC(=O)CCC(=O)c2cccs2)cc1	0.0	nt	1.3	nt	-0.1	nt
Cc1sc2nc(SCC(=O)NCc3ccco3)n(CCc3ccccc3)c(=O)c2c1C	40.5	95.1*	16.7	0.435	16.1	3.5
O=C(CCCN1C(=O)/C(=C/c2ccccc2Cl)SC1=S)Nc1ccccn1	7.6	91.2*	-5.5	0.00184	-4.1	18.4
Cc1cc(N/N=C2\CC(C)CC(C)(C)C2)nc2ccccc12 (stereo not drawn)	45.0	46.9	1.2	-0.809	9.9	98.8*
CC(C)CC(=O)NC(NC(=S)Nc1sc2c(c1C#N)CCCC2)C(Cl)(Cl)Cl (stereo not drawn)	7.9	78.5*	-1.5	0.151	1.7	-5.2
Cc1cc(=O)n2ccsc2n1	-4.4	14.2	-0.6	0.313	-1.1	-5.2
Cc1cccc(C)c1OC(=O)C(c1ccccc1)c1ccccc1	3.4	26.6	0.9	-0.442	-3.1	88.5*
COC(=O)C1=C(O)/C(=C\c2ccc(CNC(=O)C(=O)Nc3ccc(C)cc3)o2)N=C1C	-14.5	69.1	-4.5	-0.624	3.0	-1.4
CCCCc1ccc(NC(=O)COc2ccc(C(=O)Nc3ccccc3OC)cc2)cc1	1.0	9.8	0.7	0.465	0.9	72.4*
COc1ccc(NC(=O)c2cccs2)cc1	-21.0	-11.9	2.2	-0.597	2.7	1.8
Cn1nc(C(C)(C)C)cc1C(=O)NCc1ccc2c(c1)OCO2	17.9	nt	-6.6	nt	4.1	nt
Cc1ccc(C2C3=C(CC(C)(C)CC3=O)Nc3onc(C)c32)cc1 (stereo not drawn)	5.8	8.8	-5.0	2.32	-3.1	52.9*
Cc1c(Cc2ccccc2)c(=O)oc2c(C)c(OCC(=O)N[C@@H](Cc3ccccc3)C(=O)O)ccc12	-15.1	nt	0.1	nt	-2.3	nt
COc1ccc(N2CCN(CCCNC(=O)c3cc4sccc4n3C)CC2)cc1	31.3	23.5	-0.7	0.889	-1.4	81.3*
COc1cc(/C=N/NC(=S)Nc2cccc(S(=O)(=O)N(C)C)c2)ccc1O	-26.9	1.0	2.4	-0.523	3.1	66.7*
Cc1cc(Cl)ccc1NC(=S)N1CCN(Cc2ccc3c(c2)OCO3)CC1	3.4	50.9	-0.4	1.27	0.2	87.5*
COc1ccc(Cl)cc1NC(=O)C(C)N1CCN(C/C=C/c2ccccc2)CC1 (stereo not drawn)	45.0	73.5*	-3.0	0.629	1.5	62.0*
COC(=O)c1ccc(CSc2nc3ccc(C)cc3[nH]2)o1	-19.7	-4.5	2.1	-0.569	3.9	87.1*
